Common to all, as to format: functional, cell-based
The subject of experiment [1] is A2780. Kind of experiment: Induction of apoptosis in human A2780 cells at EC90 after 48 hrs by acridine orange/propidium iodide staining-based fluorescence microscopic analysis. The method, boiled down: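 The supernatant cells were pelleted, washed in PBS, resuspended in PBS, mixed with acridine orange/propidium iodide, and examined under a fluorescence microscope, with green-fluorescent cells scored as undergoing controlled death and orange cells as necrotic.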

For a further experiment, the system named is A549. Put plainly: Cytotoxicity against human A549 cells assessed as cell survival after 96 hrs by sulforhodamine B assay. Conditions: A549, 96 h. The method, boiled down:
(§1)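 Cells in exponential growth were seeded at densities that avoided confluence and, after 24 h, exposed to serial compound dilutions (0-30 μM, DMSO ≤0.5% final) for 96 h. Cells were then fixed with 10% TCA at 4 °C, washed with water, and stained with 0.4% SRB for about 20 min. Excess dye was removed with 1% acetic acid, bound dye was taken up in 10 mM Tris base, and absorbance was read at 570 nm.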

A short description of experiment [2]: Cytotoxicity against human 518A2 cells assessed as cell survival after 96 hrs by sulforhodamine B assay. Conditions: 518A2, 96 h. The method, boiled down:
as §1
In general terms: In SRB staining, fixed cells bind dye roughly in proportion to their protein.

The test system of the next experiment is MCF7. Put plainly: Cytotoxicity against human MCF7 cells assessed as cell survival after 96 hrs by sulforhodamine B assay. The settings on record: MCF7, 96 h. Put shortly:
as §1

Experiment [3] deals with A2780. Kind of experiment: Cytotoxicity against human A2780 cells assessed as cell survival after 96 hrs by sulforhodamine B assay. Conditions: A2780, 96 h. The method, boiled down: as §1
The subject of another experiment is HT-29. Kind of experiment: Cytotoxicity against human HT-29 cells assessed as cell survival after 96 hrs by sulforhodamine B assay. The settings on record: HT-29, 96 h. The method, boiled down:
as §1

A further experiment relates to 8505C. Kind of experiment: Cytotoxicity against human 8505C cells assessed as cell survival after 96 hrs by sulforhodamine B assay. Put shortly: as §1

Active and inactive are the calls of the source. The calls are words filed in the database; no cut-off is given here.

As to `CC1(C)CC[C@]2(C(=O)NCCN3CCCC3)CC[C@]3(C)C(=CC[C@@H]4[C@@]5(C)CC[C@H](O)[C@@](C)(CO)[C@@H]5CC[C@]43C)[C@@H]2C1`, in the experiment on A2780 [1], the result was Active. In addition, the EC50 (usually the midpoint of the concentration-response curve) in the experiment on A549 was 1.9 µM; in experiment [2] it was 2 µM; in the experiment with MCF7, 3.7 µM; with A2780 [3], 1.1 µM; with HT-29, 1.2 µM; with 8505C it was 1.8 µM.

`CC1(C)CC[C@]2(C(=O)OCc3cccc([N+](=O)[O-])c3)CC[C@]3(C)C(=CC[C@@H]4[C@@]5(C)CC[C@H](O)[C@@](C)(CO)[C@@H]5CC[C@]43C)[C@@H]2C1`: the EC50 with A549 was 8.1 µM; in experiment [2], 8.1 µM; with MCF7, 8.3 µM; in the experiment on A2780 [3], 11.9 µM; in the experiment with HT-29 it was 12 µM; with 8505C, 6.6 µM.

Consider `COc1cc(COC(=O)[C@]23CCC(C)(C)C[C@H]2C2=CC[C@@H]4[C@@]5(C)CC[C@H](O)[C@@](C)(CO)[C@@H]5CC[C@@]4(C)[C@]2(C)CC3)cc(OC)c1`, for which the EC50 with A549 came to 14 µM; in experiment [2], 12.7 µM; in the experiment with MCF7 it was 13.4 µM; with A2780 [3] it was 13.5 µM; in the experiment with HT-29, 14 µM; in the experiment with 8505C, 12.8 µM.

Turning to `Cc1cccc(COC(=O)[C@]23CCC(C)(C)C[C@H]2C2=CC[C@@H]4[C@@]5(C)CC[C@H](O)[C@@](C)(CO)[C@@H]5CC[C@@]4(C)[C@]2(C)CC3)c1`, the EC50 was found to be 13.5 µM with A549; 10.9 µM in experiment [2]; 13.5 µM in the experiment with MCF7; 13.7 µM in the experiment on A2780 [3]; 14.4 µM in the experiment with HT-29; 9.7 µM with 8505C.

Take `CC1(C)CC[C@]2(C(=O)OCCCN3C(=O)c4ccccc4C3=O)CC[C@]3(C)C(=CC[C@@H]4[C@@]5(C)CC[C@H](O)[C@@](C)(CO)[C@@H]5CC[C@]43C)[C@@H]2C1`: the EC50 in the experiment on A549 was determined as 11.4 µM; in experiment [2], 8.7 µM; in the experiment with MCF7 it was 9 µM; in the experiment on A2780 [3] it was 12.1 µM; in the experiment with HT-29 it was 13.4 µM; in the experiment on 8505C it was 10.3 µM.

For `CC1(C)CC[C@]2(C(=O)OCc3ccc(Cl)cc3)CC[C@]3(C)C(=CC[C@@H]4[C@@]5(C)CC[C@H](O)[C@@](C)(CO)[C@@H]5CC[C@]43C)[C@@H]2C1`, the EC50 with A549 is 9.8 µM; in experiment [2], 11.4 µM; in the experiment on MCF7, 12.7 µM; with A2780 [3], 13 µM; with HT-29, 13.5 µM; with 8505C, 8.1 µM.

As for `CC1(C)CC[C@]2(C(=O)NCCN3CCCCC3)CC[C@]3(C)C(=CC[C@@H]4[C@@]5(C)CC[C@H](O)[C@@](C)(CO)[C@@H]5CC[C@]43C)[C@@H]2C1`, the EC50 with A549 is 2.7 µM; in experiment [2], 3.7 µM; in the experiment on MCF7, 6.5 µM; in the experiment on A2780 [3] it was 1.8 µM; in the experiment on HT-29, 1.3 µM; with 8505C, 3.6 µM.

These data come from ChEMBL document CHEMBL3632609, “Hederagenin as a triterpene template for the development of new antitumor compounds” (Eur J Med Chem, 2015).
